# Experiments:
# [1] = Metabolic stability in human liver microsomes assessed as parent compound turnover at 1 uM after 15 mins; format: ADME, Microsome; settings: read-out: Stability
# Outline: (§1)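 Test compounds at 1 μM incubated at 37 °C for 15 min with liver microsomes (rat, dog or human) at 0.5 mg/ml protein. Cosolvent was 0.99% MeCN + 0.01% DMSO. Read-out is % turnover of parent.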
# [2] = target: T1, Sodium- and chloride-dependent glycine transporter 2 (Homo sapiens, UniProt Q9Y345); experiment: Inhibition of human glycine transporter 2
# T1 sequence (Q9Y345 whole entry): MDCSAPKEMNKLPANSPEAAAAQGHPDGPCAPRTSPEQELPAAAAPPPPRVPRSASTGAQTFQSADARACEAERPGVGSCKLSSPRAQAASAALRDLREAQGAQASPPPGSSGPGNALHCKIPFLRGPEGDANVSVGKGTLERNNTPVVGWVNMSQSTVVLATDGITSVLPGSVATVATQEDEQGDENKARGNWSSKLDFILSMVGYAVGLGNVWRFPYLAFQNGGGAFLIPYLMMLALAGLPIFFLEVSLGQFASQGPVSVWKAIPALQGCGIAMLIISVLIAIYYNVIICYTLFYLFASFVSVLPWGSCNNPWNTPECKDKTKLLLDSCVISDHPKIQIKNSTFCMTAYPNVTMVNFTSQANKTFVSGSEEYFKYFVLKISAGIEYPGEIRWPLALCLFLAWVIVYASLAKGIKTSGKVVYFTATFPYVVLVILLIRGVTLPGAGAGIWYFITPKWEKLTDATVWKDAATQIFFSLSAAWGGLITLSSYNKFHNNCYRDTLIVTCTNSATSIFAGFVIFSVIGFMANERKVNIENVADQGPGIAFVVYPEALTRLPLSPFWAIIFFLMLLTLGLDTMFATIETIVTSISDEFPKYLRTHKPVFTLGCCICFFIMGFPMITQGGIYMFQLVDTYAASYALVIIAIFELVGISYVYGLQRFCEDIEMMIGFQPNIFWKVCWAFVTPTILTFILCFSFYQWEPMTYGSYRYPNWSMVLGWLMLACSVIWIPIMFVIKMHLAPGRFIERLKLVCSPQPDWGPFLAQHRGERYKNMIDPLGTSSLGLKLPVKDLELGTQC
# [3] = Metabolic stability in rat liver microsomes assessed as parent compound turnover at 1 uM after 15 mins; format: ADME, Microsome; settings: read-out: Stability; outline: as §1
# Mus musculus = experiment: Ex vivo occupancy of glycine transporter 1 in po dosed mouse; format: functional
# [4] = Bioavailability in Sprague-Dawley rat at 0.1 mg/kg, iv and 1 mg/kg, po; format: ADME, organism-based; settings: in vivo
# Outline: (§2)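 Six male Sprague-Dawley rats were used. Three received 0.1 mg/kg i.v. and three received 1 mg/kg p.o.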
# [5] = target: T2, Sodium- and chloride-dependent glycine transporter 1 (Homo sapiens, UniProt P48067); experiment: Inhibition of [3H]glycine uptake at human glycine transporter 1 expressed in human JAR cells after 3 hrs by scintillation counting; format: cell-based
# T2 sequence (P48067 whole entry): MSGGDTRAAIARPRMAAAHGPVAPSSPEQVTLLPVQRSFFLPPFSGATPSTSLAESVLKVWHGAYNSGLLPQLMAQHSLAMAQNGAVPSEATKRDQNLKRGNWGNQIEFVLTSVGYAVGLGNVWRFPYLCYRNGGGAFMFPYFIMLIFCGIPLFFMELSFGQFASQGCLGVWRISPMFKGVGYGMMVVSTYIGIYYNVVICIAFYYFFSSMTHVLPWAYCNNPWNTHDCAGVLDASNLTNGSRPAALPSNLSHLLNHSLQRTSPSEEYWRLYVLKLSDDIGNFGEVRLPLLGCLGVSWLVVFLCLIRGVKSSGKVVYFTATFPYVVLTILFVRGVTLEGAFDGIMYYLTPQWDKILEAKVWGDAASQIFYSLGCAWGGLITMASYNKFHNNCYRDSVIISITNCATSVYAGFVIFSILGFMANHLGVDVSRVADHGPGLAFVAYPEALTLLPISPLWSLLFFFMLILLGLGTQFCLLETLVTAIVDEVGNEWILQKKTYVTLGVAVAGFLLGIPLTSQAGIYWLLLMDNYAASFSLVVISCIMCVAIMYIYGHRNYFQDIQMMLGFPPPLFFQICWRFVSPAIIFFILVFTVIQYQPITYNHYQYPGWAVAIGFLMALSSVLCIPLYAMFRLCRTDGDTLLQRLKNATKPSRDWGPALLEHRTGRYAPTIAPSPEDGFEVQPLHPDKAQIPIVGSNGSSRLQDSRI
# [6] = Metabolic stability in dog liver microsomes assessed as parent compound turnover at 1 uM after 15 mins; format: ADME, Canis lupus familiaris, Microsome; settings: read-out: Stability; outline: as §1
# [7] = Half life in Sprague-Dawley rat at 0.1 mg/kg, iv and 1 mg/kg, po; format: ADME, organism-based; settings: in vivo; outline: as §2
# [8] = target: T3, Sodium- and chloride-dependent glycine transporter 1 (Homo sapiens) (UniProt P48067); experiment: Inhibition of [3H]glycine uptake at human glycine transporter 1 expressed in human JAR cells at 3 uM after 3 hrs by scintillation counting; format: cell-based
# T3 sequence (whole entry): T2 sequence (P48067 whole entry)
# [9] = Plasma clearance in Sprague-Dawley rat at 0.1 mg/kg, iv and 1 mg/kg, po; format: ADME, organism-based; outline: as §2
# [10] = Clearance in Sprague-Dawley rat at 0.1 mg/kg, iv and 1 mg/kg, po; format: ADME, organism-based; settings: in vivo; outline: as §2
# [11] = Volume of distribution in Sprague-Dawley rat at 0.1 mg/kg, iv and 1 mg/kg, po; format: ADME, organism-based; settings: in vivo; outline: as §2
# Rattus norvegicus = experiment: In vivo occupancy of glycine transporter 1 in rat; format: functional
# [12] = Volume of distribution at steady state in Sprague-Dawley rat at 0.1 mg/kg, iv and 1 mg/kg, po; format: ADME, organism-based; settings: in vivo, read-out: Vdss; outline: as §2
SMILES,"metabolised at 0.25 h, 1 µM [1]","metabolised at 0.25 h, 1 µM [3]",IC50 [5],"metabolised at 0.25 h, 1 µM [6]",further results
Cn1cc(S(=O)(=O)N2CCC(CNC(=O)c3ccc(Cl)cc3Cl)(c3ncccc3F)CC2)nn1,20%,6%,0.65 nM,17%,IC50 [2]: > 10 µM; Occ50 (Mus musculus): 7.5 mg/kg; bioavailability [4]: 3%; half-life [7]: 18 min
Cn1ncnc1S(=O)(=O)N1CCC(CNC(=O)c2ccc(Cl)cc2Cl)(CC2CC2)CC1,,,314 nM,,
O=C(NCC1(c2ncccc2F)CCN(S(=O)(=O)c2cccnc2)CC1)c1ccc(Cl)cc1Cl,99%,99%,11.6 nM,96%,
O=C(NCC1(c2ncccc2F)CCN(S(=O)(=O)Cc2ccccc2)CC1)c1ccc(Cl)cc1Cl,,,,,inhibition [8]: 33%
Cn1cc(S(=O)(=O)N2CC(CNC(=O)c3ccc(Cl)cc3Cl)(CC3CC3)C2)cn1,21%,17%,3.62 nM,70%,IC50 [2]: > 10 µM; Occ50 (Mus musculus): 3.8 mg/kg; bioavailability [4]: 48%; clearance [9]: 46 mL/min/kg; half-life [7]: 144 min
Cn1nncc1S(=O)(=O)N1CC(CNC(=O)c2ccc(Cl)cc2Cl)(CC2CC2)C1,,,185 nM,,
O=C(NCC1(c2ncccc2F)CCN(S(=O)(=O)c2ccccc2)CC1)c1ccc(Cl)cc1Cl,,,,,inhibition [8]: 38%
Cn1cnc(S(=O)(=O)N2CCC(CNC(=O)c3ccc(Cl)cc3Cl)(c3ncccc3F)CC2)c1,,30%,1.74 nM,21%,IC50 [2]: > 10 µM
Cn1cnnc1S(=O)(=O)N1CCC(CNC(=O)c2ccc(Cl)cc2Cl)(CC2CC2)CC1,,,124 nM,,
CCn1cc(S(=O)(=O)N2CCC(CNC(=O)c3ccc(Cl)cc3Cl)(CC3CC3)CC2)nn1,,,28.2 nM,,
Cn1cc(S(=O)(=O)N2CCC(CNC(=O)c3ccc(Cl)cc3Cl)(CC3CC3)CC2)nn1,43%,88%,0.32 nM,34%,IC50 [2]: > 10 µM; clearance [10]: 39 mL/min/kg; Occ50 (Mus musculus): <1 mg/kg; bioavailability [4]: 27%; Vd [11]: 2.2 L/kg; half-life [7]: 66 min
O=C(NCC1(CC2CC2)CCN(S(=O)(=O)c2cn(CC(F)(F)F)nn2)CC1)c1ccc(Cl)cc1Cl,,,502 nM,,
Cn1cc(S(=O)(=O)N2CCC(CNC(=O)c3ccc(Cl)cc3Cl)(c3ncccc3F)CC2)cn1,42%,55%,5.43 nM,24%,IC50 [2]: > 10 µM
Cn1ncc(S(=O)(=O)N2CC(CNC(=O)c3ccc(Cl)cc3Cl)(CC3CC3)C2)n1,,,132 nM,,
Cn1cc(S(=O)(=O)[C@H]2CC[C@](CNC(=O)c3ccc(Cl)cc3Cl)(CC3CC3)CC2)nn1,28%,10%,5.44 nM,,Occ50 (Rattus norvegicus): 3.4 mg/kg; bioavailability [4]: 105%; Vd [12]: 2.6 L/kg; clearance [9]: 34 mL/min/kg; half-life [7]: 66 min
O=C(NCC1(CC2CC2)CN(S(=O)(=O)c2c[nH]nn2)C1)c1ccc(Cl)cc1Cl,,,871 nM,,
CCn1cc(S(=O)(=O)N2CC(CNC(=O)c3ccc(Cl)cc3Cl)(CC3CC3)C2)nn1,45%,65%,2.58 nM,44%,
Cn1cc(S(=O)(=O)N2CCC(CNC(=O)c3ccc(Cl)cc3Cl)(CC3CC3)CC2)cn1,10%,5%,10.3 nM,38%,IC50 [2]: > 10 µM
Cn1cc(S(=O)(=O)N2CC(CNC(=O)c3ccc(Cl)cc3Cl)(c3ncccc3F)C2)nn1,22%,15%,0.31 nM,5%,
O=C(NCC1(c2ncccc2F)CCN(S(=O)(=O)c2ccc(Cl)s2)CC1)c1ccc(Cl)cc1Cl,,,,,inhibition [8]: 20%
Cc1nc(S(=O)(=O)N2CCC(CNC(=O)c3ccc(Cl)cc3Cl)(c3ncccc3F)CC2)cn1C,,,,,inhibition [8]: 31%
Cn1cc(S(=O)(=O)N2CC(CNC(=O)c3ccc(Cl)cc3Cl)(CC3CC3)C2)nn1,32%,88%,0.1 nM,24%,
Cn1cnc(S(=O)(=O)N2CCC(CNC(=O)c3ccc(Cl)cc3Cl)(CC3CC3)CC2)n1,,,,,inhibition [8]: 13%
O=C(NCC1(c2ncccc2F)CCN(S(=O)(=O)CC2CC2)CC1)c1ccc(Cl)cc1Cl,21%,78%,2 nM,20%,
CCCS(=O)(=O)N1CCC(CNC(=O)c2ccc(Cl)cc2Cl)(c2ncccc2F)CC1,23%,73%,4.33 nM,25%,
O=C(NCC1(c2ncccc2F)CCN(S(=O)(=O)c2cccs2)CC1)c1ccc(Cl)cc1Cl,,98%,125 nM,72%,
Cn1cc(S(=O)(=O)N2CC(CNC(=O)c3ccc(Cl)cc3Cl)(c3ncccc3F)C2)cn1,25%,56%,2.95 nM,< 5%,
Cn1cc(S(=O)(=O)[C@H]2CC[C@@](CNC(=O)c3ccc(Cl)cc3Cl)(CC3CC3)CC2)nn1,28%,23%,1.89 nM,,Occ50 (Rattus norvegicus): 2.2 mg/kg; bioavailability [4]: 59%; Vd [12]: 2.3 L/kg; clearance [9]: 16 mL/min/kg; half-life [7]: 108 min
